# Source: PubChem BioAssay AID522 (The Scripps Research Institute Molecular Screening Center, 2006)
# About 1,200 (1.8%) of roughly 65,000 compounds were called active. This excerpt belongs to a sample that is enriched for actives. A number with no mark means an inactive call.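 How the source made its calls: active means activation above the mean activation of all tested compounds plus 3 SD (cut at about 50% in these data); inactive means the rest.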
# Target: Steroidogenic factor 1 (Homo sapiens) (UniProt Q13285)
# Assay: activators of human SF-1, primary screen, cell-based, CHO-K1, Gal4-SF-1 LBD, luciferase luminescence (AID 522)
# Conditions: CHO-K1 Gal4-SF-1 LBD luciferase reporter; at 10 µM; stronger effect = higher value; % increase over DMSO SF-1-specific signal
# How it was run: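 Assay system: CHO-K1 cells co-transfected with Gal4 DBD–human SF-1 LBD, 5xGal4 luciferase reporter; doses: 10 µM only; incubation: 20 h compound exposure at 37 °C after 1 h cell settling; signal: luciferase light emission; evaluation: percent activation versus DMSO; repeats: one test per compound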
# Chain of Steroidogenic factor 1 (Homo sapiens) (Q13285 whole entry, looked up, the tested form may be a part): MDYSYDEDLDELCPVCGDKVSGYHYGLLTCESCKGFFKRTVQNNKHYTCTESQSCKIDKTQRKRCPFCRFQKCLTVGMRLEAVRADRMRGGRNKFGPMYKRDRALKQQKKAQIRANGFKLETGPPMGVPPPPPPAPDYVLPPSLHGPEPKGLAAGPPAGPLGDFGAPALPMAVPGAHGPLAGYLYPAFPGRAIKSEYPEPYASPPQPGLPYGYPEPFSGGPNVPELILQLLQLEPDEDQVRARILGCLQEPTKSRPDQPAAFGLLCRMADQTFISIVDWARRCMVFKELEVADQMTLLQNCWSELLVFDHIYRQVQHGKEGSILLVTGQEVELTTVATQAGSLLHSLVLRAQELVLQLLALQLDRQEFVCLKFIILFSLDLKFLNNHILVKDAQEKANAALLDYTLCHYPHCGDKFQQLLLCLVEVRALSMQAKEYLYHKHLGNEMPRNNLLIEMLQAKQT
row,Compound,activation
1,N#CC(=C1SC=CS1)c1nc(-c2ccccc2)cs1,80.9% (active)
2,O=C(Nc1cccc(-c2nnc(-c3ccccc3)o2)c1)C1CCCO1 (configuration not stated),65.8% (active)
3,CCN(CCCCOC(=O)c1ccc(OC)c(OC)c1)C(C)Cc1ccc(OC)cc1 (configuration not stated),-10.3%
4,CCOc1cccc(NC(=O)C2CCCN(S(=O)(=O)c3ccc(OC)cc3)C2)c1 (configuration not stated),0.1%
5,CCn1c(SCC(=O)Nc2nc3ccc(OC)cc3s2)nnc1-c1ccoc1C,13.2%
6,CC(=O)c1ccc(NC(=O)N[C@@H](Cc2ccccc2)C(=O)O)cc1,-21%
7,CN(C)CCSc1nc(N)c2c3c(sc2n1)COC(C)(C)C3,3.5%
8,O=C(Cn1cnc2c(cnn2-c2ccccc2)c1=O)NCc1ccccc1,70.3% (active)
9,CC(Sc1sc(=S)sc1SC(C)C(=O)O)C(=O)O (configuration not stated),-6.9%
10,Cc1occc1C(=O)Nc1nnc(-c2ccncc2)s1,20.4%
11,CN(CCc1ccccn1)S(=O)(=O)c1ccc2c3c(cccc13)C(=O)N2,14.4%
12,CC(C)(C)c1csc(NC2=NS(=O)(=O)c3ccccc32)n1,50.5% (active)
13,Cc1cccc(C)c1NC(=O)N1CC=C(n2c(=O)[nH]c3ccccc32)CC1,-7.6%
14,COc1ccc(S(=O)(=O)N2CCN(C(=O)c3cccs3)CC2)cc1OC,-5.5%
15,CCOC(=O)c1cc(-c2nnc(-c3cc(OC)c(OC)c(OC)c3)o2)c(C)nc1C,-11%
16,CCc1nnc(NC(=O)CCC(=O)O)s1,-8.1%
17,COc1ccc(-n2ncc3c(N4CCCc5ccccc54)ncnc32)cc1,33.2%
18,Cn1nnnc1SCC(=O)N1CCN(Cc2ccccc2)CC1,-17.2%
19,O=C(O)CSCc1nc2ccccc2s1,15.5%

row,Compound,activation
1,CCc1ccc(N2CC(C(=O)NC3=NCCS3)CC2=O)cc1 (configuration not stated),-7.9%
2,Cc1cccc(-n2ncc3c(N4CCc5ccccc54)ncnc32)c1,33.4%
3,COc1ccc(CNC(=O)c2c(C)cc(=O)oc2C)cc1OC,7.4%
4,COc1ccc(N(C(=O)c2cccnc2)S(=O)(=O)c2ccc3c(c2)n(C)c(=O)n3C)cc1,-24.3%
5,Cn1c(=O)n(C)c2cc(C(=O)Nc3ccc4c(c3)OCO4)ccc21,21.2%
6,CCCCOC(=O)c1ccc(N2C(=O)CC(N3CCN(C/C=C/c4ccccc4)CC3)C2=O)cc1 (configuration not stated),-6.3%
7,O=C(Cn1cnc2c(cnn2-c2ccc(F)cc2)c1=O)NCCc1ccccc1,-19.4%
8,C=C(C)Cn1c(SCC(=O)NCc2ccco2)nc2sc3c(c2c1=O)CCC3,-1.8%
9,NC(=O)COc1ccc2c3c(c(=O)oc2c1)CCCCC3,-7.8%
10,COc1ccccc1N=C1SC(C)CN1C(=O)C1CCC1 (configuration not stated),1.8%
11,CCOc1cc(N2CCOCC2)c(OCC)cc1NC(=O)COc1cccc2cccnc12,8.2%
12,CN(c1ccc(C(=O)NCCC2=CCCCC2)cc1)S(C)(=O)=O,55.4% (active)
13,CCOC(=O)C1CCN(C(=O)CC2C(=O)N(Cc3ccccc3)C(C)c3nc4ccccc4n32)CC1 (configuration not stated),14.5%
14,CCC(=O)Nc1cccc(NC(=O)c2cccnc2)c1,-0.4%
15,CCCCC(CCC(=O)Nc1ccc(C(=O)OCC)cc1)C(=O)O (configuration not stated),-8.4%
16,COC(=O)c1sccc1NC(=O)c1csc2c1CCCC2,-11.7%
17,Cc1ccc(C)c2[nH]c(=O)c(CCNC(=O)CC(C)C)cc12,-11.8%
18,C=CCn1c(CC(=O)Nc2cccc(OC)c2)nnc1SCC(=O)NC1CCCCC1,12.8%
19,CCOC(=O)C1CCCCN1Cc1ccc(OC)c(OC)c1OC (configuration not stated),-21.3%

row,Compound,activation
1,CC(=O)Cc1nsc(NC(=O)c2csc3c2CCCC3)n1,18%
2,CC(Cc1cccs1)NC(=O)NC1CCCCC1 (configuration not stated),41.1%
3,CCN1C(=O)c2cccc3c(N)ccc1c23,15.3%
4,CC(NC(=O)COc1ccccc1)C(=O)NC1=NCCS1 (configuration not stated),-0.2%
5,COC(=O)c1ccc(NC(=O)c2ccco2)cc1,85.3% (active)
6,O=C(NCc1ccccc1)C1C(=O)N(Cc2ccccc2)C(=O)C1C1(O)CCCC1 (configuration not stated),-4.5%
7,CCOC(=O)c1ccc(-c2ccc(C(=O)Nc3cccnc3)o2)cc1,51.3% (active)
8,COc1ccc(OCC(=O)N2CCN(C(=O)COc3ccccc3)CC2)cc1,-5.8%
9,CCc1nnc(NC(=O)c2c(O)c3c([nH]c2=O)CCCC3)s1,29.1%
10,COc1ccc(-n2ncc3c(N4CCc5ccccc54)ncnc32)cc1,59.8% (active)
11,CCOc1ccc2cc(C#N)c(SCC(=O)OC)nc2c1,26.5%
12,COc1ccc2nc(NC(=O)c3ccc(Br)s3)sc2c1,72.8% (active)
13,CCc1nnc(NC(=O)CSc2nnc(Cc3ccccc3)n2-c2ccc(OC)cc2)s1,-17.5%
14,O=C(COc1cccc(-n2cnnn2)c1)NCCC1=CCCCC1,-3.3%
15,Cc1cc2nc(-c3ccc(NC(=O)c4cccnc4)cc3)oc2cc1C,54.8% (active)
16,Cc1ccc(C(=O)Nc2nnc(-c3cccs3)s2)cc1C,80.9% (active)
17,CCOC(=O)C1CCN(Cc2coc3ccc(Cl)cc3c2=O)CC1,-25.8%
18,CN(Cc1ccccc1)C(=O)CCNC(=O)Cn1cnc2ccccc2c1=O,-16%
19,COc1ccccc1OCCC(=O)OCC(=O)NC(=O)NC(C)(C)C,8.8%
